The results in this text go back to paper PMC11962390 (Molecular Cancer Therapeutics, 2025).

pEC50, pIC50: −log10 of the molar value.

By pIC50 is commonly meant −log10 of the IC50, conventionally taken in molar units. High values mean a small IC50, low ones a large IC50. The pEC50 is the EC50 on a negative log10 scale, so that one unit is a factor of ten.

Experiment [1] has as its system primary HGSC organoids. Put plainly: Organoid drug-response profiling, whole panel. In kind it is cell-based, human. The following applies: 96 hours. The essentials:
(§1)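 Patient-derived HGSC organoids were embedded in BME-2 droplets in 384-well ultralow-attachment plates and grown 7–10 days with medium changes every 2–3 days. Test compounds were added in five 10-fold dilutions, with DMSO and 10 μmol/L bortezomib as controls. After 96 h at 37°C, wells were stained 2 h with CellTox Green and Hoechst 33342 (5 μg/mL final) and imaged confocally. Survival was normalized to controls and fitted by four-parameter fit (bottom 0), mean ± SD, n = 2.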

In experiment [2] the test system is OV81-CP40 cells. In words: MTT cell viability assay. In kind it is cell-based, human. On the technique in general: Formazan colour is commonly taken as a measure of viable cells.
Experiment [3] relates to OV-UM32.1 cells. In words: 3D CellTiter-Glo cell viability assay. In kind it is cell-based, human. The settings on record: OV-UM32.1, 3D, 48 hours. For orientation: Cellular ATP, detected with luciferase, serves as a proxy for viable cell number.
Experiment [4] has as its system OV-UM50.2 cells. In words: 3D CellTiter-Glo cell viability assay. The class given is cell-based, human. The settings on record: OV-UM50.2, 3D, 48 hours.
The subject of experiment [5] is OV-UM52.1 cells. Put plainly: 3D CellTiter-Glo cell viability assay. In kind it is cell-based, human. The settings on record: OV-UM52.1, 3D, 48 hours. The essentials:
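Primary HGSC cells were grown as 3D spheres in MammoCult with supplement on ultralow-attachment plates and treated with a dose curve of test compound. CellTiter-Glo 3D luminescence was read after 48 h. Values were expressed relative to DMSO (mean ± SEM, n = 3). The curve was fitted with bottom constrained to 0 and top to 1.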

In experiment [6] the test system is OV231-CP30 cells. In words: MTT cell viability assay. In kind it is cell-based, human.
Experiment [7] relates to P10_rPlfl patient-derived organoid. Put plainly: Organoid drug-response profiling. In kind it is cell-based, human. The settings on record: organoid P10_rPIfl, 96 hours. The essentials: as §1
The subject of experiment [8] is OV81-CP40 cells. In words: CellTiter-Glo cell viability assay. The class given is cell-based, human.
The test system of experiment [9] is P12_rPer patient-derived organoid. Put plainly: Organoid drug-response profiling. The class given is cell-based, human. The settings on record: 96 hours. The method in brief:
as §1

Experiment [10] concerns FT237 cells. Put plainly: CellTiter-Glo cell viability assay. The class given is cell-based, human. The settings on record: nonmalignant fallopian tube secretory cell line FT237, 48 hours. The essentials:
(§2)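 2D culture in the cells' own medium in 96-well plates. Cells were treated with a dose curve of test compound one day after plating. CellTiter-Glo luminescence was read after 48 h. Viability was expressed as fold change to DMSO (mean ± SEM, n = 3). EC50 came from a sigmoidal variable-slope fit.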

Experiment [11] has as its system HEC1B cells. Put plainly: MTT cell viability assay. The class given is cell-based, human. The following applies: dose response up to 10 μmol/L, 48 hours, unable to generate an EC50.
Experiment [12] relates to OV231-CP30 cells. Put plainly: CellTiter-Glo cell viability assay. The following applies: OV231-CP30, 48 hours, Fig. 2B. The class given is cell-based, human. The method in brief: as §2
The test system of experiment [13] is JHUEM7 cells. Put plainly: MTT cell viability assay. In kind it is cell-based, human. The settings on record: TNIK-null JHUEM7, 48 hours, Fig. 3K.
For experiment [14], the system named is FT194 cells. Put plainly: CellTiter-Glo cell viability assay. The class given is cell-based, human. The following applies: nonmalignant fallopian tube secretory cell line FT194, 48 hours. The essentials:
as §2

The subject of experiment [15] is OV231-CP30 spheres. In words: 3D CellTiter-Glo cell viability assay of spheres. In kind it is cell-based, human. The following applies: OV231-CP30 grown in 3D (spheroids), 48 hours. The essentials:
(§3)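 Cells (500) were seeded in MammoCult with proliferation supplement in ultralow-attachment 96-well plates to form spheres. Seven days after plating, the spheres were treated with the test compound. CellTiter-Glo 3D luminescence was read 48 h later. Dose–response curves were fitted by sigmoidal variable-slope fit.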

For experiment [16], the system named is OV81-CP40 spheres. In words: 3D CellTiter-Glo cell viability assay of spheres. The class given is cell-based, human. The following applies: OV81-CP40 grown in 3D (spheroids), 48 hours. The essentials:
as §3

Experiment [17] has as its system canonical Wnt pathway activation (reporter TOP-GFP) in OV81-CP40 cells. Put plainly: TOP-GFP and FOP-GFP assay. The class given is cell-based, human. The settings on record: OV81-CP40, 6 hours, 20 mmol/L LiCl, […] NCB-0846 or 100 nmol/L NVP-2. The essentials: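 OV81-CP40 cells stably expressing lentiviral TOP-GFP or FOP-GFP reporters were plated and treated one day later for 6 h with LiCl and/or test compounds. Cells were harvested, PBS-washed and run by flow cytometry at 10,000 cells per sample, gating the top ~10% GFP-positive cells. Results were given as TOP/FOP, mean ± SEM, n = 3, by one-way ANOVA.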

In experiment [18] the test system is panel of 377 human wild-type kinases. Put plainly: Kinase selectivity profiling, KinaseProfiler. The class given is biochemical. The following applies: of 377 human wildtype kinases. The essentials: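 Radiometric 33P transfer from [γ-33P]ATP to peptide/protein substrates was used, in 8 mmol/L MOPS pH 7.0 with 0.2 mmol/L EDTA and kinase-specific metal supplements. Lipid and atypical kinases were run by HTRF in HEPES buffer. […] Output was % activity remaining, with full inhibition set by reference inhibitors.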

Experiment [19] relates to P8_rAsc patient-derived organoid. Put plainly: Organoid drug-response profiling. In kind it is cell-based, human. The following applies: 96 hours. The essentials: as §1
Experiment [20] has as its system FT237 cells. In words: MTT cell viability assay. The class given is cell-based, human. The settings on record: FT237, 48 hours, nondeterminable up to highest dose, Supplementary Fig. S5D.
The mark [21] stands for this setting: OV81-CP40, MTT used to generate CI, Fig. 2D.

`N.N.O=C([O-])C1(C(=O)[O-])CCC1.[Pt+2]` [Carboplatin, carboplatin]: the survival in experiment [1] (all 13 organoids tested, at 10 μmol/L) is reported as at least 50%. The compound also gave a negative-log IC50 (pIC50) in experiment [1] (five of the 13 organoids) of over 4.00. Besides, the reduction in survival entry in [1] (only one organoid, at 100 μmol/L) is “greater than 70%”.

For `N.N.[Cl][Pt][Cl]` [cisplatin], the EC50 entry in experiment [2] (setting [21]) was “non determinable (ND)”. Moreover, the negative-log EC50 (pEC50) is 4.89 in experiment [3], 4.65 in [4] and 5.02 in experiment [5].

In the case of `OC1CCC(Oc2cccc3cnc(Nc4ccc5nc[nH]c5c4)nc23)CC1` (stereo not shown) [NCB-0970], the negative logarithm of the EC50 (pEC50) was 5.44 in [6] (read-out: 48-hour EC50, OV231-CP30, 48 hours, Supplementary Fig. S2E) and 5.00 in [2] (read-out: 48-hour EC50, OV81-CP40, 48 hours, Supplementary Fig. S2E).

Regarding `OC1CCC(Oc2cccc3cnc(Nc4ccc5nc[nH]c5c4)nc23)CC1` (stereo not shown) [NCB-0846], the negative-log IC50 (pIC50) was under 5.00 in experiment [7], 5.40 in experiment [9] and under 5.00 in experiment [19]. Further, the pEC50 in experiment [8] (OV81-CP40, 48 hours, Fig. 2B) was 6.33; in [8] (OV81-CP40, LiCl+-treated cells (20 mmol/L LiCl), 48 hours, Fig. 3A) it was 5.67; in experiment [8] (OV81-CP40, LiCl−-treated cells, 48 hours, Fig. 3A), 6.23; in experiment [8] (OV81-CP40 transfected with siCDK9 9, 48 hours, Fig. 5C), 6.79; in experiment [8] (OV81-CP40 transfected with siCDK9 11, 48 hours, Fig. 5C), 6.85; in experiment [8] (OV81-CP40 transfected with siControl, 48 hours, Fig. 5C), 6.40. Also, the pEC50 is 6.36 in [6] (OV231-CP30, MTT used to generate CI, Fig. 2D); 6.33 in [2] (setting [21]); under 5.00 in experiment [11]; 5.36 in [3]; 5.80 in experiment [4]; 6.23 in experiment [12]. Also, the negative-log EC50 (pEC50) in experiment [15] is 5.80; in experiment [16], 6.15; in experiment [5], 5.58. Further, the “response of cell viability to dose curve” value in experiment [10] and in [14] was “minimally responsive” each time. Further, in experiment [13], the “reduction in cell viability at maximal doses” value is recorded as about 50%. Further, in experiment [17], the “TOP-GFP induction after LiCl addition” value is given as “significantly decrease”. For the same compound, the “number of kinase hits” value in experiment [18] worked out at 175.

For `COC[C@@H](C)NC1CCC(Nc2cc(-c3cccc(NCC4(C#N)CCOCC4)n3)c(Cl)cn2)CC1` (stereo partly shown) [NVP-2], the pEC50 in [2] (OV81-CP40, 48 hours, Supplementary Fig. S5D) is 7.90; in experiment [20], under 7.10; in experiment [15], 7.22; in experiment [16] it was 7.28. For the same compound, the “TOP-GFP induction after LiCl addition” value in experiment [17] was “significantly decrease”.
